The values that follow come from ChEMBL document CHEMBL1177703, “Design and synthesis of novel xyloketal derivatives and their vasorelaxing activities in rat thoracic aorta and angiogenic activities in zebrafish angiogenesis screen” (J Med Chem, 2010).

Molecules are shown by their SMILES. Counter-ions that a name gives are not always drawn. Active and inactive are the calls of the source. The calls are words filed in the database; no cut-off is given here.

Data set [1] has as its system HUVEC. Briefly: Cytotoxicity against HUVEC assessed as cell viability > 200 uM after 24 hrs by MTT assay. It counts as cell-based. Conditions: human. On the technique in general: Tetrazolium dyes change colour on reduction, which living cells bring about.
Data set [2] has as its system Aorta. The data set is described as follows: Vasorelaxant activity in Sprague-Dawley rat endothelium intact thoracic aortic rings assessed as inhibition of KPSS-induced contraction. It is filed as functional, tissue-based. The method, boiled down:
(§1)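 Rat thoracic aortic rings (2-3 mm) held in Krebs bicarbonate at 37 °C, pH 7.4, gassed with 95% O2/5% CO2. Endothelium accepted as intact with >80% relaxation to 1 μM ACh after 1 μM phenylephrine, and as denuded with no ACh response. Rings precontracted with KCl (30 mM intact, 25 mM denuded). Cumulative curves 0.5-200 μM, vehicle 2% DMSO, one curve per ring; EC50 derived.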

Data set [3] is filed under the species Danio rerio. Briefly: Angiogenic activity in zebrafish embryo at 100 uM after 72 hrs by microscopical analysis.
Data set [4] has as its system Aorta. Briefly: Vasorelaxant activity in Sprague-Dawley rat endothelium denuded thoracic aortic rings assessed as inhibition of KCL-induced contraction. It is filed as functional, tissue-based. The method, boiled down:
as §1

Data set [5] deals with HUVEC. Briefly: Induction of nitric oxide production in HUVEC at 20 uM after 24 hrs by griess reaction. The note with it: Homo sapiens. It is filed as functional, cell-based. The method, boiled down: (§2)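 HUVECs preincubated 24 h with 20 μM compound, alone or together with 100 μM L-NAME. Nitrite in 100 μL medium mixed 1:1 with Griess reagent for 15 min, absorbance read at 540 nm, quantified against a NaNO2 standard curve run with each experiment. Samples in triplicate; mean ± SD, n = 6.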
For orientation: The Griess reaction detects nitrite, a stable product of nitric oxide.

In data set [6] the test system is HUVEC. The data set is described as follows: Induction of nitric oxide production in HUVEC at 20 uM after 24 hrs by griess reaction in presence of L-NAME. It counts as functional, cell-based. Conditions: Homo sapiens. The method, boiled down: as §2
Data set [7] deals with HUVEC. Briefly: Protection against oxidatively modified low density lipoprotein-induced cell injury in HUVEC assessed as cell viability at 20 uM pretreated for 30 mins before oxLDL challenge measured after 24 hrs by MTT assay. It counts as functional, cell-based. Conditions: Homo sapiens. The method, boiled down: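 HUVECs pretreated 30 min with 20 μM compound, then given oxLDL (150 μg/mL) or vehicle for 24 h. MTT added and absorbance read at 570 nm after 4 h. Mean ± SD, n = 6.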

Data set [8] is filed under the species Danio rerio. Briefly: Angiogenic activity in zebrafish embryo after 72 hrs by microscopical analysis.

For `CNC(=O)c1c(O)c2c(c3c1O[C@@]1(C)OC[C@H](C)[C@H]1C3)O[C@@]1(C)OC[C@H](C)[C@H]1C2`, in data set [1], the Activity entry is given as “Non-toxic”. The 50% effective concentration (EC50) – broadly, the concentration that produces a half-maximal response – in data set [2] stood at 9 µM; in data set [4], 15 µM. In data set [3], the Angiogenic activity result was “Active”.

Turning to `COC(=O)C(C)NC(=O)c1c(O)c2c(c3c1O[C@@]1(C)OC[C@H](C)[C@H]1C3)O[C@@]1(C)OC[C@H](C)[C@H]1C2` (stereo partly drawn), in data set [1], the Activity entry is listed as “Non-toxic”. Moreover, the EC50 in data set [2] is 5 µM; in data set [4], 13 µM. Also, the Angiogenic activity result in data set [3] was “Active”.

Turning to `C[C@H]1CO[C@]2(C)Oc3c(c4c(c5c3C[C@@H]3[C@@H](C)CO[C@]3(C)O5)C[C@@H]3[C@@H](C)CO[C@]3(C)O4)C[C@H]12`, the outcome in data set [5] was Active. Besides, the Activity result in data set [1] is reported as “Non-toxic”. The concentration for a half-maximal effect (EC50) is 12 µM in data set [2] and 31 µM in data set [4]. In addition, the outcome in data set [6] was inactive. For the same compound, the Angiogenic activity entry in data set [3] is “Active”.

`COC1(C)CCc2c(c3c(c4c2OC(C)(OC)CC4)OC(C)(OC)CC3)O1` (stereo not drawn): the Activity entry in data set [1] is “Non-toxic”. The EC50 in data set [2] came to 65 µM; in data set [4], 118 µM. Moreover, the Angiogenic activity entry in data set [3] was “Active”.

Regarding `C[C@H]1CO[C@]2(C)Oc3c(c(O)c(Cc4c(O)c5c(c6c4O[C@@]4(C)OC[C@H](C)[C@H]4C6)O[C@@]4(C)OC[C@H](C)[C@H]4C5)c4c3C[C@@H]3[C@@H](C)CO[C@]3(C)O4)C[C@H]12`, the Activity entry in data set [1] is “Non-toxic”. The EC50 in data set [2] is 87 µM; in data set [4] it was over 200 µM. In addition, the Angiogenic activity result in data set [3] was “Active”.

Regarding `CC1COC2(C)Oc3cc(O)cc(O)c3CC12` (racemic), the Activity result in data set [1] is reported as “Non-toxic”. The concentration for a half-maximal effect (EC50) came to 39 µM in data set [2] and 66 µM in data set [4]. Further, the Angiogenic activity result in data set [3] is “Active”. Further, the outcome in data set [7] was Active.

As for `CC1COC2(C)Oc3c(c4c(c5c3CC3C(C)COC3(C)O5)CC3C(C)COC3(C)O4)CC12` (racemic), the Activity result in data set [1] is reported as “Non-toxic”. Besides, the EC50 in data set [2] is 6 µM; in data set [4], 11 µM. In data set [3], the Angiogenic activity entry is “Active”. Also, the outcome in data set [7] was Active.

On to `CC1COC2(C)Oc3cc(O)c4c(c3CC12)OC1(C)OCC(C)C1C4` (racemic) [(+/-)-XYLOKETAL B], for which the Angiogenic activity entry in data set [8] was “Dose-dependent effect”. In addition, in data set [1], the Activity result is given as “Non-toxic”. The EC50 in data set [2] was determined as 19 µM; in data set [4] it was 41 µM. Further, the Angiogenic activity entry in data set [3] was “Active”. The result in data set [7] was Active.

`C[C@H]1CO[C@]2(C)Oc3ccc4c(c3C[C@H]12)O[C@@]1(C)OC[C@H](C)[C@H]1C4` [DEHYDROXY XYLOKETAL B]: in data set [1], the Activity result was “Non-toxic”. Also, the EC50 in data set [2] was 55 µM; in data set [4], 72 µM.

Consider `C[C@H]1CO[C@]2(C)Oc3cccc(O)c3C[C@H]12` [DEHYDROXY XYLOKETAL H], for which the Activity result in data set [1] was “Non-toxic”. Besides, the EC50 in data set [2] is 128 µM; in data set [4], over 200 µM.

`Cc1cc2c(c3c1C[C@@H]1[C@@H](C)CO[C@]1(C)O3)C[C@@H]1[C@@H](C)CO[C@]1(C)O2` [METHYL XYLOKETAL B]: the result in data set [5] and in data set [7] was Active. Moreover, the Activity entry in data set [1] is recorded as “Non-toxic”. Also, the EC50 is 40 µM in data set [2] and 52 µM in data set [4]. Further, in data set [6], the result was inactive. Also, the Angiogenic activity result in data set [3] was “Active”.

For `C[C@H]1CO[C@]2(C)Oc3c(c(O)c(C(=O)O)c4c3C[C@@H]3[C@@H](C)CO[C@]3(C)O4)C[C@H]12` [XYLOKETAL B ACID], in data set [1], the Activity result is recorded as “Non-toxic”. For the same compound, the EC50 in data set [2] and in data set [4] was over 200 µM in each case.

Take `C=C=CCOc1cc2c(c3c1C[C@@H]1[C@@H](C)CO[C@]1(C)O3)C[C@@H]1[C@@H](C)CO[C@]1(C)O2` [XYLOKETAL B ALLENIC ETHER]: the Activity entry in data set [1] is recorded as “Non-toxic”. Further, the EC50 in data set [2] worked out at 12 µM; in data set [4], 11 µM. Moreover, the Angiogenic activity entry in data set [3] was “Active”. Also, the result in data set [7] was Active.

As to `CCCCOc1cc2c(c3c1C[C@@H]1[C@@H](C)CO[C@]1(C)O3)C[C@@H]1[C@@H](C)CO[C@]1(C)O2` [XYLOKETAL B BUTYL ETHER], in data set [1], the Activity entry is “Non-toxic”. In addition, the EC50 in data set [2] is 111 µM; in data set [4], over 200 µM.

Turning to `C[C@H]1CO[C@]2(C)Oc3cc(OC/C=C/c4ccccc4)c4c(c3C[C@H]12)O[C@@]1(C)OC[C@H](C)[C@H]1C4` [XYLOKETAL B CINNAMYL ETHER], the Activity result in data set [1] is given as “Non-toxic”. Further, the EC50 in data set [2] is 64 µM; in data set [4] it was over 200 µM.

In the case of `C[C@H]1CO[C@]2(C)Oc3c(c(O)c(C(N)=O)c4c3C[C@@H]3[C@@H](C)CO[C@]3(C)O4)C[C@H]12` [XYLOKETAL B FORMAMIDE], the Activity result in data set [1] is recorded as “Non-toxic”. The EC50 was found to be 3 µM in data set [2] and 10 µM in data set [4]. Also, in data set [3], the Angiogenic activity entry is “Active”.

As to `CCCCCCOc1cc2c(c3c1C[C@@H]1[C@@H](C)CO[C@]1(C)O3)C[C@@H]1[C@@H](C)CO[C@]1(C)O2` [XYLOKETAL B HEXYL ETHER], in data set [1], the Activity entry is recorded as “Non-toxic”. In addition, the half-maximal effective concentration (EC50) in data set [2] and in data set [4] was over 200 µM each time.

For `COc1cc2c(c3c1C[C@@H]1[C@@H](C)CO[C@]1(C)O3)C[C@@H]1[C@@H](C)CO[C@]1(C)O2` [XYLOKETAL B METHYL ETHER], the outcome in data set [5] and in data set [7] was Active. Also, the Activity entry in data set [1] is given as “Non-toxic”. Moreover, the EC50 was 17 µM in data set [2] and 33 µM in data set [4]. For the same compound, the outcome in data set [6] was inactive. Moreover, the Angiogenic activity result in data set [3] is “Active”.

As to `COC(=O)c1c(O)c2c(c3c1O[C@@]1(C)OC[C@H](C)[C@H]1C3)O[C@@]1(C)OC[C@H](C)[C@H]1C2` [XYLOKETAL B METHYL FORMATE], in data set [1], the Activity entry is recorded as “Non-toxic”. In addition, the concentration for a half-maximal effect (EC50) came to 8 µM in data set [2] and 14 µM in data set [4]. In addition, in data set [3], the Angiogenic activity result is “Active”.

In the case of `C#CCOc1cc2c(c3c1C[C@@H]1[C@@H](C)CO[C@]1(C)O3)C[C@@H]1[C@@H](C)CO[C@]1(C)O2` [XYLOKETAL B PROPARGYL ETHER], the result in data set [5] and in data set [7] was Active. Further, the Activity entry in data set [1] is recorded as “Non-toxic”. Further, the EC50 in data set [2] came out at 23 µM; in data set [4] it was 22 µM. In addition, in data set [6], the result was inactive. Moreover, the Angiogenic activity result in data set [3] is “Active”.

As to `CCCOc1cc2c(c3c1C[C@@H]1[C@@H](C)CO[C@]1(C)O3)C[C@@H]1[C@@H](C)CO[C@]1(C)O2` [XYLOKETAL B PROPYL ETHER], the Activity result in data set [1] is “Non-toxic”. The figures for the EC50 in data set [2] and in data set [4] were 43 µM and 77 µM, respectively. The Angiogenic activity result in data set [3] was “Active”. Also, the outcome in data set [7] was Active.

Take `COc1cc(OC)c2c(c1)O[C@@]1(C)OC[C@H](C)[C@H]1C2` [XYLOKETAL H DIMETHYL ESTER]: in data set [1], the Activity entry is given as “Non-toxic”. Besides, the results for the EC50 in data set [2] and in data set [4] were 37 µM and 80 µM, respectively.
